Measured values as given in ChEMBL document CHEMBL1926630, “Structure-activity relationships of chalcone analogs as potential inhibitors of ADP- and collagen-induced platelet aggregation” (2011).

Tests used:
[1] = Antiplatelet activity against New Zealand white rabbit platelets assessed as inhibition of ADP-induced platelet aggregation at 50 ug/mL treated 2 mins before ADP challenge measured after 4 mins by turbidimetric analysis; type: functional; details: Oryctolagus cuniculus
In short: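 Washed platelets from ear-vein blood (acid-citrate dextrose), washed in Ca²⁺-free Tyrode's with BSA, heparin and apyrase, resuspended in Tyrode's with 1 mM Ca²⁺ at 2.5 × 10⁸/mL. Stirred at 900 rpm, preincubated 2 min at 37 °C with compound or vehicle (DMSO, final 0.5%), then challenged with 20 μM ADP. Maximal light-transmission rise within 4 min; inhibition computed versus vehicle.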

[2] = Antiplatelet activity against New Zealand white rabbit platelets assessed as inhibition of collagen-induced platelet aggregation at 50 ug/mL treated 2 mins before collagen challenge measured after 4 mins by turbidimetric analysis; type: functional; details: Oryctolagus cuniculus
In short: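 Rabbit washed platelets (EDTA-treated PRP, washed in Ca²⁺-free Tyrode's with BSA, heparin and apyrase at 37 °C for 20 min) were resuspended in 1 mM Ca²⁺ Tyrode's at 2.5 × 10⁸/mL. Compound or DMSO vehicle (final 0.5%) was added for 2 min at 37 °C with 900 rpm stirring before collagen. Read-out was peak transmission increase within 4 min, expressed as inhibition relative to vehicle.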

cells [3] = details: Oryctolagus cuniculus, New Zealand white, Platelet, read-out: INH
cells [4] = details: Oryctolagus cuniculus, New Zealand white, Platelet, read-out: INH; remark: listed apart in the source

SMILES | inhibition at 50 µg/mL [1] [%] | inhibition at 50 µg/mL [2] [%] | inhibition at 9.6 µg/mL (cells [3]) [%] | inhibition at 9.6 µg/mL (cells [4]) [%]
CC(C)=CCOc1ccc(C(=O)/C=C/c2ccc3c(c2)OCO3)c(O)c1 | 20 | 17.3 |  | 
O=C(/C=C/c1cccnc1)c1ccc(CN2CCOCC2)c(O)c1 | 100 | 95.3 |  | 
O=C(/C=C/c1ccncc1)c1ccc(CN2CCOCC2)c(O)c1 | 100 | 100 |  | 
C=CCOc1ccc(C(=O)/C=C/c2cc(OC)ccc2OC)c(O)c1 | 33.6 | 57.2 |  | 
CC(C)Oc1ccc(C(=O)/C=C/c2cccs2)c(O)c1CN1CCOCC1 | 29 | 3.2 |  | 
C=CCOc1ccc(C(=O)/C=C/c2cc(OC)c(OC)cc2OC)c(O)c1 | 21.6 | 0 |  | 
COc1ccc(/C=C/C(=O)c2ccc(C)cc2)c(CN2CCOCC2)c1O | 99.3 | 57.6 |  | 
COc1cc(/C=C/C(=O)c2ccc(OCC=C(C)C)cc2O)cc(OC)c1 | 20.7 | 8.7 |  | 
C=CCOc1ccc(C(=O)/C=C/c2cc(OC)c(OC)c(OC)c2)c(O)c1 | 70.4 | 43.2 |  | 
COc1cc(/C=C/C(=O)c2ccc(OCC=C(C)C)cc2O)cc(OC)c1OC | 27.1 | 7.9 |  | 
COc1cc(O)c(C(=O)/C=C/c2ccco2)cc1CN1CCOCC1 | 17.2 | 19.7 |  | 
C=CCOc1ccc(C(=O)/C=C/c2ccccc2)c(O)c1 | 25.6 | 6.3 |  | 
CCOc1cc(O)c(C(=O)/C=C/c2ccccn2)cc1CN1CCOCC1 | 100 | 43 |  | 
C=CCOc1ccc(C(=O)/C=C/c2cc(OC)cc(OC)c2)c(O)c1 | 30.8 | 13.4 |  | 
O=C(/C=C/c1ccccn1)c1ccc(O)c(CN2CCOCC2)c1 | 99.3 | 63.5 |  | 
CCOc1cc(O)c(C(=O)/C=C/c2ccc(C)o2)cc1CN1CCOCC1 | 16.5 | 0 |  | 
C=CCOc1ccc(C(=O)/C=C/c2ccc(OC)cc2)c(O)c1 | 24.9 | 5.5 |  | 
Cc1ccsc1/C=C/C(=O)c1ccc(O)c(CN2CCOCC2)c1 | 21.4 | 12.5 |  | 
COc1ccc(/C=C/C(=O)c2cc(CN3CCOCC3)c(OC)cc2O)cc1 | 36.7 | 7.1 |  | 
C=CCOc1ccc(C(=O)/C=C/c2cccc(OC)c2OC)c(O)c1 | 30.8 | 44.7 |  | 
COc1ccc(/C=C/C(=O)c2ccc(OCC=C(C)C)cc2O)cc1 | 25.7 | 17.3 |  | 

SMILES | inhibition at 50 µg/mL [1] [%] | inhibition at 50 µg/mL [2] [%] | inhibition at 9.6 µg/mL (cells [3]) [%] | inhibition at 9.6 µg/mL (cells [4]) [%]
COc1ccc(/C=C/C(=O)c2ccco2)c(CN2CCCCC2)c1O | 100 | 93.7 |  | 
CCOc1cc(O)c(C(=O)/C=C/c2cccnc2)cc1CN1CCOCC1 | 100 | 46.9 |  | 
COC(=O)[C@H](c1ccccc1Cl)N1CCc2sccc2C1 [CLOPIDOGREL] |  |  | 85.2 | 3.5
O=C(/C=C/c1ccco1)c1cccc(O)c1CN1CCOCC1 | 100 | 60.8 |  | 
C=CCOc1ccc(C(=O)/C=C/c2ccc3c(c2)OCO3)c(O)c1 | 21.4 | 7.9 |  | 
COc1ccc(/C=C/C(=O)c2cccs2)c(CN2CCCCC2)c1O | 100 | 95.2 |  | 
O=C(/C=C/c1cccs1)c1ccc(O)c(CN2CCOCC2)c1 | 23.4 | 25 |  | 
O=C(/C=C/c1cccnc1)c1ccc(O)c(CN2CCOCC2)c1 | 100 | 56.4 |  | 
COc1ccc(/C=C/C(=O)c2ccc(OCC=C(C)C)cc2O)c(OC)c1 | 42.7 | 39.2 |  | 
Cc1ccsc1/C=C/C(=O)c1cccc(O)c1CN1CCOCC1 | 79.1 | 65.5 |  | 
O=C(/C=C/c1ccccn1)c1ccc(CN2CCOCC2)c(O)c1 | 100 | 98.4 |  | 
C=CCOc1ccc(C(=O)/C=C/c2ccc(OC)c(OC)c2OC)c(O)c1 | 26.4 | 14.9 |  | 
O=C(/C=C/c1ccccn1)c1ccc(O)c(CN2CCOCC2)c1O | 100 | 12.5 |  | 
COc1ccc(/C=C/C(=O)c2ccc(OCC=C(C)C)cc2O)cc1OC | 24.3 | 10.3 |  | 
Cc1ccc(/C=C/C(=O)c2ccc(O)c(CN3CCOCC3)c2)o1 | 12.8 | 0 |  | 
COc1ccc(OC)c(/C=C/C(=O)c2ccc(OCC=C(C)C)cc2O)c1 | 22.8 | 14.9 |  | 
COc1ccc(/C=C/C(=O)c2ccc(OCC=C(C)C)cc2O)cc1O | 23 | 13.4 |  | 
COc1cc(OC)c(OC)cc1/C=C/C(=O)c1ccc(OCC=C(C)C)cc1O | 15.7 | 4 |  | 
C=CCOc1ccc(C(=O)/C=C/c2ccc(OC)cc2OC)c(O)c1 | 35.2 | 53.4 |  | 
O=C(/C=C/c1ccncc1)c1ccc(O)c(CN2CCOCC2)c1 | 100 | 79.4 |  | 
COc1cc(O)c(C(=O)/C=C/c2ccccc2)cc1CN1CCOCC1 | 97.2 | 29.2 |  | 

SMILES | inhibition at 50 µg/mL [1] [%] | inhibition at 50 µg/mL [2] [%] | inhibition at 9.6 µg/mL (cells [3]) [%] | inhibition at 9.6 µg/mL (cells [4]) [%]
O=C(/C=C/c1ccco1)c1ccc(O)c(CN2CCOCC2)c1 | 18.4 | 4.7 |  | 
O=C(/C=C/c1ccccc1)c1ccc(O)c(CN2CCOCC2)c1 | 34.2 | 20.3 |  | 
CCOc1cc(O)c(C(=O)/C=C/c2ccco2)cc1CN1CCOCC1 | 22.5 | 0 |  | 
CC(C)Oc1cc(O)c(C(=O)/C=C/c2cccs2)cc1CN1CCOCC1 | 23.4 | 0 |  | 
COc1cc(O)c(C(=O)/C=C/c2cccnc2)cc1CN1CCOCC1 | 100 | 96.1 |  | 
COc1ccc(/C=C/C(=O)c2ccc(OCC=C(C)C)cc2O)c(OC)c1OC | 21.4 | 12.6 |  | 
CC(C)=CCOc1ccc(C(=O)/C=C/c2sccc2C)c(O)c1CN1CCOCC1 | 14.2 | 11.1 |  | 
Cc1ccsc1/C=C/C(=O)c1cc(CN2CCOCC2)c(O)c(CN2CCOCC2)c1 | 24.9 | 50 |  | 
CCOc1cc(O)c(C(=O)/C=C/c2ccccc2)cc1CN1CCOCC1 | 39.3 | 2.3 |  | 
CC(C)=CCOc1ccc(C(=O)/C=C/c2ccccc2)c(O)c1 [CORDOIN] | 16.4 | 6.3 |  | 
CCOc1cc(O)c(C(=O)/C=C/c2sccc2C)cc1CN1CCOCC1 | 32.3 | 0 |  | 
COc1cc(O)c(C(=O)/C=C/c2cccs2)cc1CN1CCOCC1 | 26.4 | 11.1 |  | 
COc1ccc(/C=C/C(=O)c2cccc(C)c2)c(CN2CCOCC2)c1O | 100 | 78 |  | 
COc1ccc(/C=C/C(=O)c2cccnc2)c(CN2CCCCC2)c1O | 100 | 98.4 |  | 
COc1cccc(/C=C/C(=O)c2ccc(OCC=C(C)C)cc2O)c1OC | 21.3 | 19.7 |  | 
O=C(/C=C/c1cccs1)c1cccc(O)c1CN1CCOCC1 | 100 | 83.5 |  | 
O=C(/C=C/c1ccccc1)c1cccc(O)c1CN1CCOCC1 | 100 | 89.8 |  | 
O=C(/C=C/c1ccccn1)c1cc(CN2CCOCC2)c(O)c(CN2CCOCC2)c1 | 100 | 78.6 |  | 
COc1ccc(C(=O)/C=C/c2ccccn2)c(O)c1CN1CCOCC1 | 100 | 93.7 |  | 
O=C(/C=C/c1ccccn1)c1ccc(CN2CCOCC2)c(O)c1CN1CCOCC1 | 100 | 100 |  | 
